Results reported in ChEMBL document CHEMBL1123165, “A quantitative structure-activity relationship and molecular graphics analysis of hydrophobic effects in the interactions of inhibitors with alcohol dehydrogenase” (J Med Chem, 1986).

What was measured:
[1] = Partition coefficient (logP); format: physicochemical; conditions: octanol/water
Alcohol dehydrogenase = Alcohol dehydrogenase (Equus caballus, UniProt P00327+P00328); test: Inhibitory activity against horse liver alcohol dehydrogenase (ADH)
In short: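 Horse liver ADH crystalline suspension, pelleted (12000g, 3 min) to remove ethanol, redissolved in 0.1 M potassium phosphate pH 7.0, diluted 1:10; 0.004 unit per assay. Reaction started with 5 or 10 mM ethanol, NADH read at 340 nm.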

SMILES	logP [1]	Log 1/Ki (Alcohol dehydrogenase)
NC(=O)Cc1ccc(OCc2ccc(Br)cc2)cc1	2.97	5.7
NC(=O)Cc1ccc(OCc2ccccc2)cc1	2.11	5.7
CCCCCc1cn[nH]c1	2.96	8.6
CCCCCOc1ccc(CNC=O)cc1		7.52
NC(=O)C(Br)Br	0.18	2.49
NC(=O)Cc1ccc(I)cc1	1.57	5.1
NC(=O)Cc1ccc(Cl)cc1	1.16	4.7
NC(=O)C(Cl)Cl	-0.03	2.19
NC(=O)C(F)F	-0.76	1.12
CC(C)Oc1ccc(CC(N)=O)cc1	1.3	4.1
CCOc1ccc(CC(N)=O)cc1	0.83	4.1
CCCOc1ccc(CC(N)=O)cc1	1.5	4.6
COc1ccc(CC(N)=O)cc1	0.43	4.15
CC(C)CCOc1ccc(CC(N)=O)cc1	2.38	5.22
CCCCOc1ccc(CNC=O)cc1		7.4
C=C(C)C(N)=O	-0.71	3.02
NC(=O)Cc1ccc(F)cc1	0.59	4.19
CCCCCCc1cn[nH]c1	3.46	8.88
NC(=O)C(Cl)(Cl)Cl	0.79	2.07
CCCCOc1ccc(CC(N)=O)cc1	2.04	5.15

SMILES	logP [1]	Log 1/Ki (Alcohol dehydrogenase)
O=CNCc1ccc(OCc2ccccc2)cc1		7.82
NC(=O)CCl	-0.59	2.12
O=CNCc1ccc(O)cc1		5.75
CCCCCOc1ccc(CC(N)=O)cc1	2.58	5.92
CCC(CC)C(N)=O	0.53	3.41
CCCc1cn[nH]c1	1.96	7.65
NC(=O)Cc1ccc(Br)cc1	1.31	4.7
NC(=O)Cc1ccc(OCC2CCCCC2)cc1	3.42	6
CCCCCCc1ccc(CNC=O)cc1		7.58
C/C=C(\C)C(N)=O	-0.21	3.15
C/C=C/C(N)=O	-0.51	2.89
NC(=O)CBr		2.24
C=CC(N)=O [ACRYLAMIDE]	-1.01	2.11
Cc1cn[nH]c1 [FOMEPIZOLE]	0.96	6.85
NC(=O)CI [IODOACETAMIDE]	0.15	2.72
CC(C)C(N)=O [ISOBUTYRAMIDE]	-0.39	3.77
NC(=O)CF [MONOFLUOROACETAMIDE]	-1.03	1.41
CC(C)(C)C(N)=O [PIVALAMIDE]	0.15	2.46
c1cn[nH]c1 [PYRAZOLE]	0.26	5.73
NC(=O)C(F)(F)F [TRIFLUOROACETAMIDE]	-0.11	1.33
